# Experimental data reported in ChEMBL document CHEMBL4689842, “EUbOPEN Chemogenomics Library wave 1” (2021).
# Legend:
# Assay type in all cases: toxicity, cell-based
# U2OS = test: Incucyte cell viability with U2OS; conditions: human, 10 µM, compound concentration 10 uM; also: filed as whole numbers so only -1 and 0 and 1 occur
# HEK-293T = test: Incucyte cell viability with HEK293T; conditions: human, 10 µM, compound concentration 10 uM; also: filed as whole numbers so only -1 and 0 and 1 occur
# Fibroblast [1] = test: Incucyte cell viability with human fibroblast; conditions: 10 µM, compound concentration 10 uM; also: filed as whole numbers so only -1 and 0 and 1 occur
# Fibroblast [2] = test: Multiplex assay against human fibroblast
# Method in brief: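 Four dyes were applied at seeding to live cells: Hoechst33342, BioTracker Green Microtubule Cytoskeleton Dye, MitoTracker Red and Annexin V Alexa Fluor 680. Imaging after compound addition used a CQ1 microscope at 37°C and 5% CO2. CellPathfinder machine-learning gating then sorted cells into Hoechst high-intensity objects or normal cells, normal cells into healthy, pyknosed or fragmented nuclei, and pyknosed cells into mitotic or apoptotic, with tubulin, mitochondrial-mass and membrane-permeability phenotypes given as per cents of healthy-nucleus cells.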
# [3] = 6 h, replicate number 1, timepoint 6 hours
# [4] = 12 h, replicate number 1, timepoint 12 hours
# [5] = 12 h, replicate number 2, timepoint 12 hours
# [6] = 18 h, replicate number 1, timepoint 18 hours
# [7] = 24 h, replicate number 1, timepoint 24 hours
# [8] = 12 h, 1 µM, compound concentration 1 uM, replicate 1
# [9] = 12 h, 1 µM, compound concentration 1 uM, replicate 2
# [10] = 12 h, 10 µM, compound concentration 10 uM, replicate 1
# [11] = 12 h, 10 µM, compound concentration 10 uM, replicate 2
# [12] = 24 h, 1 µM, compound concentration 1 uM, replicate 1
# [13] = 24 h, 1 µM, compound concentration 1 uM, replicate 2
# [14] = 24 h, 10 µM, compound concentration 10 uM, replicate 1
# [15] = 24 h, 10 µM, compound concentration 10 uM, replicate 2
compound,measurement,setting,value
Cc1cn(-c2cc(NC(=O)c3ccc4c(c3)CN(c3cncnc3)C[C@@H]4C)cc(C(F)(F)F)c2)cn1,Growth Rate,"U2OS; 0 h, replicate number 1, timepoint 0 hours",0
same,Growth Rate,U2OS; [3],0
same,Growth Rate,U2OS; [4],0
same,Growth Rate,U2OS; [5],1
same,Growth Rate,U2OS; [6],0
same,Growth Rate,U2OS; [7],0
same,Growth Rate,HEK-293T; [3],0
same,Growth Rate,HEK-293T; [4],0
same,Growth Rate,HEK-293T; [6],0
same,Growth Rate,HEK-293T; [7],0
same,Growth Rate,"Fibroblast [1]; 0 h, replicate number 2, timepoint 0 hours",0
same,Growth Rate,Fibroblast [1]; [3],0
same,Growth Rate,Fibroblast [1]; [4],0
same,Growth Rate,Fibroblast [1]; [5],1
same,Growth Rate,Fibroblast [1]; [6],0
same,Growth Rate,Fibroblast [1]; [7],0
same,Population Apoptotic (%),Fibroblast [2]; [8],81%
same,Population Fragmented Nuclei (%),Fibroblast [2]; [8],31%
same,Population Healthy Nuclei (%),Fibroblast [2]; [8],50%
same,Population Hoechst High Intensity Objects (%),Fibroblast [2]; [8],15%
same,Population Membrane Permeable-Phenotype (%),Fibroblast [2]; [8],7%
same,Population Mitochondria Different-Phenotype (%),Fibroblast [2]; [8],4%
same,Population Mitotic Cells (%),Fibroblast [2]; [8],18%
same,Population Normal (%),Fibroblast [2]; [8],84%
same,Population Pyknosed Nuclei (%),Fibroblast [2]; [8],17%
same,Population Tubulin-Different-Phenotype (%),Fibroblast [2]; [8],9%
same,Total Cell Count,Fibroblast [2]; [8],147
same,Population Apoptotic (%),Fibroblast [2]; [9],42%
same,Population Fragmented Nuclei (%),Fibroblast [2]; [9],58%
same,Population Healthy Nuclei (%),Fibroblast [2]; [9],31%
same,Population Hoechst High Intensity Objects (%),Fibroblast [2]; [9],30%
same,Population Membrane Permeable-Phenotype (%),Fibroblast [2]; [9],0%
same,Population Mitochondria Different-Phenotype (%),Fibroblast [2]; [9],9%
same,Population Mitotic Cells (%),Fibroblast [2]; [9],57%
same,Population Normal (%),Fibroblast [2]; [9],70%
same,Population Pyknosed Nuclei (%),Fibroblast [2]; [9],10%
same,Population Tubulin-Different-Phenotype (%),Fibroblast [2]; [9],22%
same,Total Cell Count,Fibroblast [2]; [9],100
same,Population Apoptotic (%),Fibroblast [2]; [10],71%
same,Population Fragmented Nuclei (%),Fibroblast [2]; [10],33%
same,Population Healthy Nuclei (%),Fibroblast [2]; [10],49%
same,Population Hoechst High Intensity Objects (%),Fibroblast [2]; [10],13%
same,Population Mitochondria Different-Phenotype (%),Fibroblast [2]; [10],5%
same,Population Mitotic Cells (%),Fibroblast [2]; [10],28%
same,Population Normal (%),Fibroblast [2]; [10],86%
same,Population Pyknosed Nuclei (%),Fibroblast [2]; [10],17%
same,Population Tubulin-Different-Phenotype (%),Fibroblast [2]; [10],23%
same,Total Cell Count,Fibroblast [2]; [10],141
same,Population Apoptotic (%),Fibroblast [2]; [11],75%
same,Population Fragmented Nuclei (%),Fibroblast [2]; [11],67%
same,Population Healthy Nuclei (%),Fibroblast [2]; [11],18%
same,Population Hoechst High Intensity Objects (%),Fibroblast [2]; [11],36%
same,Population Membrane Permeable-Phenotype (%),Fibroblast [2]; [11],10%
same,Population Mitochondria Different-Phenotype (%),Fibroblast [2]; [11],50%
same,Population Mitotic Cells (%),Fibroblast [2]; [11],25%
same,Population Normal (%),Fibroblast [2]; [11],63%
same,Population Pyknosed Nuclei (%),Fibroblast [2]; [11],14%
same,Population Tubulin-Different-Phenotype (%),Fibroblast [2]; [11],40%
same,Total Cell Count,Fibroblast [2]; [11],87
same,Population Apoptotic (%),Fibroblast [2]; [12],92%
same,Population Fragmented Nuclei (%),Fibroblast [2]; [12],35%
same,Population Healthy Nuclei (%),Fibroblast [2]; [12],45%
same,Population Hoechst High Intensity Objects (%),Fibroblast [2]; [12],19%
same,Population Membrane Permeable-Phenotype (%),Fibroblast [2]; [12],11%
same,Population Mitochondria Different-Phenotype (%),Fibroblast [2]; [12],1%
same,Population Mitotic Cells (%),Fibroblast [2]; [12],7%
same,Population Normal (%),Fibroblast [2]; [12],80%
same,Population Pyknosed Nuclei (%),Fibroblast [2]; [12],19%
same,Population Tubulin-Different-Phenotype (%),Fibroblast [2]; [12],7%
same,Total Cell Count,Fibroblast [2]; [12],172
same,Population Apoptotic (%),Fibroblast [2]; [13],42%
same,Population Fragmented Nuclei (%),Fibroblast [2]; [13],51%
same,Population Healthy Nuclei (%),Fibroblast [2]; [13],37%
same,Population Hoechst High Intensity Objects (%),Fibroblast [2]; [13],28%
same,Population Membrane Permeable-Phenotype (%),Fibroblast [2]; [13],13%
same,Population Mitochondria Different-Phenotype (%),Fibroblast [2]; [13],8%
same,Population Mitotic Cells (%),Fibroblast [2]; [13],57%
same,Population Normal (%),Fibroblast [2]; [13],71%
same,Population Pyknosed Nuclei (%),Fibroblast [2]; [13],11%
same,Population Tubulin-Different-Phenotype (%),Fibroblast [2]; [13],17%
same,Total Cell Count,Fibroblast [2]; [13],87
same,Population Apoptotic (%),Fibroblast [2]; [14],66%
same,Population Fragmented Nuclei (%),Fibroblast [2]; [14],36%
same,Population Healthy Nuclei (%),Fibroblast [2]; [14],48%
same,Population Hoechst High Intensity Objects (%),Fibroblast [2]; [14],16%
same,Population Membrane Permeable-Phenotype (%),Fibroblast [2]; [14],3%
same,Population Mitochondria Different-Phenotype (%),Fibroblast [2]; [14],10%
same,Population Mitotic Cells (%),Fibroblast [2]; [14],33%
same,Population Normal (%),Fibroblast [2]; [14],83%
same,Population Pyknosed Nuclei (%),Fibroblast [2]; [14],15%
same,Population Tubulin-Different-Phenotype (%),Fibroblast [2]; [14],26%
same,Total Cell Count,Fibroblast [2]; [14],161
same,Population Apoptotic (%),Fibroblast [2]; [15],57%
same,Population Fragmented Nuclei (%),Fibroblast [2]; [15],66%
same,Population Healthy Nuclei (%),Fibroblast [2]; [15],20%
same,Population Hoechst High Intensity Objects (%),Fibroblast [2]; [15],36%
same,Population Membrane Permeable-Phenotype (%),Fibroblast [2]; [15],9%
same,Population Mitochondria Different-Phenotype (%),Fibroblast [2]; [15],18%
same,Population Mitotic Cells (%),Fibroblast [2]; [15],42%
same,Population Normal (%),Fibroblast [2]; [15],63%
same,Population Pyknosed Nuclei (%),Fibroblast [2]; [15],12%
same,Population Tubulin-Different-Phenotype (%),Fibroblast [2]; [15],36%
same,Total Cell Count,Fibroblast [2]; [15],85
